Results as given in the EternaBench riboswitch data.

Test system: MS2 coat protein
Experiment: apparent Kd, MS2 coat protein; higher = weaker binding; RNA-MaP array; FMN 200 µM where present
Outline: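 In 100 mM Tris-HCl pH 7.5, 80 mM KCl, 4 mM MgCl2, BSA, DTT, yeast tRNA and Tween-20, SNAP-549-labelled MS2 coat protein was titrated from 0.7 or 1.5 nM, doubling to 3 µM, over designs transcribed by stalled E. coli RNA polymerase on Illumina sequencing-chip clusters. This was done first without ligand, then with ligand held constant. After green signal was normalised to red-channel RNA signal and control-cluster median Fmax, the apparent Kd was taken as the median of filtered per-cluster binding-curve fits.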

[1] = designed as: ON switch for flavin mononucleotide, no ligand
[2] = ligand present: flavin mononucleotide, designed as: ON switch for flavin mononucleotide
[3] = designed as: OFF switch for flavin mononucleotide, no ligand
[4] = ligand present: flavin mononucleotide, designed as: OFF switch for flavin mononucleotide

Sequence	apparent Kd [1] [nM]	apparent Kd [2] [nM]	apparent Kd [3] [nM]	apparent Kd [4] [nM]
UUUACAUGAGGAUCACCCAUGUUAAAAUAAUUAAUUAUAAGUGAGGAUAUAUAAAUUAUAAAAUUGUAGAAGGCACUGGGUAUC	47.9	44.5		
ACUGUGCAUUAGAAGGGUGCGCGGCAAUCGCGCACAGGAUAUGAUGACAUGAGGAUCACCCAUGUCUGUGUUACCUGGGUGUCG			19.1	135
GUCUUCCUAGGAUAUACAUGAGGAUCACCCAUGUACAGUUUCGUCUUGGGAUACUCGCGUAGAAGGAGGUGGAU			31.9	23.4
UUUUAACAUGAGGAUCACCCAUGUGAGGAUAUCGAAAUUUAUAUUAAUAUUUUUAUAACGAGAAGGCACAUUUU			70.1	75.2
GCGUAAUAGGUGUAGCUAGUCGUGCAAGAAGGGUGGUGAACAUGAGGAUCACCCAUGUGGUCAAUACAGGAUAUUGCUAUACGC	572	139		
GUGCCUUGGGAGAAGGCCGUAUGCAAAGCAUACGGAGGAUAUCCAUACCGGAAACGGACAUGAGGAUCACCCAUGUGGCACAAA	15.1	6.03		
GGUCGUCAAGUCAGGAUAUCGUUUAGUCGGUGUAACGAGAAGGGACAUGAGGAUCACCCAUGUCGUCUCAUCAG			18.8	25.8
UAGGUACAUGAGGAUCACCCAUGUGGGUCGGUCACAGGAUAUCGCCGUGGGCCCAGGCGGCGAGAAGGGUGCCGGU	277	34.8		
UCCCAACAUGAGGAUCACCCAUGUAAGGAUAUCUUACUCAUGGACGUCCAUGAGGACCGGAGAAGGUACGUGUA			19.4	19.8
CCGCAUAUGGAGGAUAUCGUAUCGGAAACGAUACGAGAAGGCUAAACAUGAGGAUCACCCAUGUUCCUUAACGG			18.1	18.1
AGCUCCGCGGCCACUUAUUGUGCACAUGAGGAUCACCCAUGUCAGGAUAUCCUUGAGCCUCACAAGGAGAAGGGACAUAAGGUU			643	334
GCUGCAUAGGCAGGAUAUGCAAAAGCAGAUGCAAAGCAUCUGCAAGAAACAUGAGGAUCACCCAUGUAGAAGGGCCUGUGCAGU			21.4	20.2
AGUUAUCAUGUAGGAUAUGCUUGAGGUAAGAAAGCAGAAGGACAUGAGGAUCACCCAUGUUAAUGAUACAGAUUUUAGUUUCUU			32.9	201
AAAACCUCAUGAGGAUAUCCAACAUGAGGAUCACCCAUGUUAGUCUCAGUACCAGGUACUAGAGAGGAGAAGGCAUGCCAGGGC	78.6	27.5		
UUAAUUCUGAUUCUUGAAAUACAUGAGGAUCACCCAUGUUCACAGGAUAUUGAUUAUGUUAGUAACAAGAAGGGUGUAACAUAU			30.6	85.6
CAGUACUGAGGAUAUACAUGAGGAUCACCCAUGUGUCUAAAGUAGGAUACUACUAUUAGUAGAAGGCAGUACUG			12.1	14.9
ACGUAUCAUGUAGGAUAUGACCCAGGAACUUGGUCAGAAGGACAUGAGGAUCACCCAUGUAGAGUAUGUUAGGAUGACGUAUGC			114	150
UAUACUUACGAAGGAUAUGGUUACAUGAGGAUCACCCAUGUAUGUAUGUUGAUCGUGUAUCUUAACCAGAAGGUCGUCACUAUA			44.9	56.5
AAGUAGGGAGGAUAUACAUGGAUAUACAUUCAUGUGGACCUACAUGAGGAUCACCCAUGUAGAAGGCCCUAAUA			37.1	43.5

Sequence	apparent Kd [1] [nM]	apparent Kd [2] [nM]	apparent Kd [3] [nM]	apparent Kd [4] [nM]
AGGAGGUCAGGAUAUGCUGCUCGUCACUUGCGUGAUGAGUAGCAGAAGGGACAUGAGGAUCACCCAUGUAAAGA			55.7	95.7
AUUUUGUGAGGAUAUUAGUUUUAUGAUUGGAGGAGUUUGGCUGAGAAGGCACAUGAGGAUCACCCAUGUAAAUC			35.3	41.1
GACGGGCAGCUCGUGAUCCCAUCGCCAGAAGGGCCACAUGAGGAUCACCCAUGUCGUAAAACAAGGCAGGAUAUGGCAGGGAAC	9.93	5.21		
AUCGUUGACUGGACGAGAAUAGGGCAGGAUAUACAUGAGGAUCACCCAUGUGAAGCACGAAAGAGGUAGAAGGGCCCACGUCAU				20.5
GACAUUGGCAAGAAGGCAAACAUGAGGAUCACCCAUGUUCUGUAUGUAUAUUGAGGAUAUUGCCAAUGUAUGUGGAUCACCCAA			9.44	8.28
CUUCUCAAAGGAUAUCACGGUAAUAACAUGAGGAUCACCCAUGUGCAAUUCGUGUCCCUGUGAGAAGGUUGAGAAG			10.5	18.2
CUGAGCAAUCAAGGAUAUCACGUCGAUUAGACGUGAGAAGGUGAUCAUCACAUGAGGAUCACCCAUGUGUUACAUGGAGCUCAG	1170	218		
GGGCCGUAGUAGAAGGGAUAUACGUUAGGUAUAUCAGGAUAUACAUGAGGAUCACCCAUGUUCUAACAGUGAUAGUCCUCCCUA			19.8	55.4
CAGAAGUCAGGAUAUCCAUGGCGGCACUUGCGUGGUGGCGUGGAGAAGGGACAUGAGGAUCACCCAUGUAAAGA			59.1	48.2
GCACAGGCAGGAUAUACAUGAGGAUCACCCAUGUGACCCUUGAAGUACUCGCGUACUCGUAGAAGGGCCUGUGC			177	302
UUUUAACAUGAGGAUCACCCAUGUGAGGAUAUCGAAAUUUUUAUUAAUAUUAAUAAAACGAGAAGGCACAUUUU			56	69.3
UUCCGGCAUGUAGGAUAUGGAUCCGAUUAGGAUUUAGAAGGACAUGAGGAUCACCCAUGUGCAUUUAAUUAGUCAUUACCGUUU			41.6	86.5
CCGGAAAUGAAGGAUAUAGGCGUCGAUAGACUCCUAGAAGGUCAUACAUGAGGAUCACCCAUGUGUCCUACCGG			16.5	29.8
GACAUACAUGAGGAUCACCCAUGUUCAAGCGGACAAGGAUAUGUGUGGAAACCAUACUAUACAGAAGGUGUCUGUC	25.9	17.1		
UUAAUCUAUACAGGAUAUCCAUACGCUGCAUACGGAGAAGGGUAACAAUCAUGAGGACAUGAGGAUCACCCAUGUUCUGAGCAU	11.7	10.7		
CGGAUGUGAGGAUAUACAUGAGGAUCACCCAUGUGUGCCAGCUAGCUGACUGGCACUUGUAGAAGGCACGUCUG			10.8	22
AUUUGAAUCGUAGGAUAUCGCUUAAAUUUAACACGAGAAGGACGAACAUGAGGAUCACCCAUGUAUCAUGGUGUAGAUAAUUUG			82.5	353
CGCGAACAUGAGGAUCACCCAUGUGGGUGGAACGUAGGAUAUACGCAGGUCUUUAAAACGGUAGAAGGACGUUCGC	452	159		
GUGCCUUGGAAGAAGGCCGUAUGCAAAGCAUACGGAGGAUAUUCAUACCGGAAACGGACAUGAGGAUCACCCAUGUGGCACAAA	13	6.24		

Sequence	apparent Kd [1] [nM]	apparent Kd [2] [nM]	apparent Kd [3] [nM]	apparent Kd [4] [nM]
AUUUUUUGUCAUGUACAUGAUGAACAUGAGGAUCACCCAUGUAGAAGGAAUUUUUUUAAGUUUAGUUAGGAUAUACAUAUAUUU			16.6	10.8
CCCUCAACAUGAGGAUCACCCAUGUAGGAUAUCGCUAUUGUAAUCAUGAAACAUGAUUACAAUAGCGAGAAGGACAUAUGUCCC			13.8	15.3
AAAAAACAUGAGGAUCACCCAUGUAAUACAACGUCAGGAUAUUGAUUUUAUUAUGUAUUGCAAGAAGGGACUUGUA	72.1	25.4		
UCGCGGUGAGGAUAUAGGUCAAUGCAGGGUCACCAGAUUGCCUAGAAGGCACAUGAGGAUCACCCAUGUGGUAG			49	157
AAUACAUGAGGAUCACCCAUGUAAAGUUCAAACAAUAUGAGUGAGGAUAUACUGAGUUAGUUAUGGUAGAAGGCACUGGGUACA	23.1	21.8		
GCGUUCUUGUAGAAGGUACAAGAAAACUAUUAUUAACACAUGAAACAUGAGGAUCACCCAUGUAGUAAGGAUAUACAUGAACGC	10.1	7.18		
GAAUAUUCGUUGUACAUGAGGAUCACCCAUGUGACUUUACAUGAGGAUAUGGAUUCUAAUUGGAUCCAGAAGGCAUGAAUAUUC	171	35		
UGACGGCACACAGGAUAUAGUGCAGAAAGUGUACUAGAAGGGUGAGCACUCGUCCGGGCACAUGAGGAUCACCCAUGUCGUCGA	207	512		
GCGGCCAACGUAGGAUAUCUUCAGCCACAGCACAUUGCUGUACAUGAGGAUCACCCAUGUCCUGGAGAGAAGGACGGACGGCAG	37.7	8.73		
GCGUGGAUAGCAGGAUAUAUGUUUCCUACAUGAGGAUCACCCAUGUAGGUGAUCAGCCGAGAAAAGUAGAAGGGCUAUCCAUGC	16	13.4		
UUGGAGAUAGGAUAUACGAGGAGAGUAGAGGGAAGGUGAUGACAUGAGGAUCACCCAUGUAGAAGGAUCAGGAG			155	100
GACACGUGAGGAUAUACAUGAGGAUCACCCAUGUAAGUACACGUGGCUGUUCCUGCAUGUAGAAGGCACGCAUU			22.8	17.2
AAGUCUGGACGAGGAUAUCAGUUGUAUCUGGCGUCAACAUGAGGAUCACCCAUGUUGCUAUAGGGUGAGAAGGCGUUUGGGCAA	92.6	22.8		
CUCUUGAGUCAGGAUAUCGUGAGGCUAAUAAUACGAGAAGGGACAACAUGAGGAUCACCCAUGUGGUCGAAGAG			32.9	78.3
UUGGACGUCGUAGGAUAUGUAGGAUAUUCCUACAUGAGGAUCACCCAUGUUGACAUGGAAGAAGGACAGCAGGACGAUGUCCAU	690	12.9		
CAAAGCAGUAAGGAUAUAUGGUAGCCAGUUACCGUAGAAGGUAUAACAUGAGGAUCACCCAUGUCCAUAUGAUU			56.8	57.7
CCGGUAAAGGAGGAUAUAGGAGUCGAUAGACACCUAGAAGGCCUGACAUGAGGAUCACCCAUGUGUCCUUCCGG			17.7	76.7
UAUGUACGAGGAUAUACAUAGAUACAGAUACAUGUAGACGUACAUGAGGAUCACCCAUGUAGAAGGCGUAUAUA			101	122
